Only some compounds are listed: those with a hit (about 3.7% of all), similar ones and a draw of the others.
hERG rescue = shields human hERG channel from block by proarrhythmic agents. Q12809. CHO-hERG, FluxOR thallium flux, dofetilide IC70 present. activation (rescue from dofetilide block), less the hit threshold, % at 10 µM. 310,000 compounds, 0.51% hits. AID 1511;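 active means activation above the mean of controls blocked by dofetilide plus 5 SD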;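 further: thallium influx through hERG after potassium depolarization seen as dye fluorescence rise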
KCNQ1 act = human KCNQ1 channel potentiation or activation; CHO-K1 KCNQ1, thallium flux FluxOR fluorescence; active compounds read high; B-score at 10 µM; P51787; 310,000 compounds, 0.35% hits;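 active means fluorescence ratio B-score, a plate-corrected score, at least three library SD, with initial intensity B-score within 5 SD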
Target sequence (P51787 whole entry, looked up): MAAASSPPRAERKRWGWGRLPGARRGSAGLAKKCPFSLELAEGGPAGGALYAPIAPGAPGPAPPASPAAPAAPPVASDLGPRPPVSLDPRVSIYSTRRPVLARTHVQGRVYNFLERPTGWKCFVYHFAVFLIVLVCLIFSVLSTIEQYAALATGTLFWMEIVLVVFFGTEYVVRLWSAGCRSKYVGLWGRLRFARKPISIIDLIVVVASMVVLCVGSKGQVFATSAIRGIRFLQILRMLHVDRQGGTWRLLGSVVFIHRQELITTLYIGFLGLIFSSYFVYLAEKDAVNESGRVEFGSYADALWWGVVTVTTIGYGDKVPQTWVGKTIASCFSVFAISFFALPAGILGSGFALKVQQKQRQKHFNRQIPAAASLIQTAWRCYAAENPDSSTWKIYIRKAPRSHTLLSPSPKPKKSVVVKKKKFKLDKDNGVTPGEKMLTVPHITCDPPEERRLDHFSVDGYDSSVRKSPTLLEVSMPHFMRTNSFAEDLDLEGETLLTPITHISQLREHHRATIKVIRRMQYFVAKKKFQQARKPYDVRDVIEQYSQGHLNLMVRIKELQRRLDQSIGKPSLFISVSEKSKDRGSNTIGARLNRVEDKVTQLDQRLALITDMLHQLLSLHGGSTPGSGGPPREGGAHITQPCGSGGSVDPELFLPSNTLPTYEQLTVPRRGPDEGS
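assay system = CHO-K1 cells stably expressing KCNQ1 | medium = assay buffer, equal DMSO in all wells | timing = 37 °C overnight plating, 90-min dark dye load, 20-min compound pretreatment | measured by = kinetic FluxOR thallium fluorescence, 10-s 1-Hz baseline, 110-s post-stimulus read | measure = fluorescence change relative to baseline, converted to B score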
KCNK3 inh = human KCNK3 channel inhibition, primary screen | O14649 | 340,000 compounds, 0.84% hits | CHO-KCNK3 thallium flux, FluxOR fluorescence; active compounds read low | B-score at 10 µM;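 active means B-score under library mean minus 4 SD, starting fluorescence ratio at most library mean plus 5 SD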;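 further: more negative B-score means stronger inhibition of thallium flux through KCNK3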
KCNQ1 inh = human KCNQ1 channel inhibition. P51787. CHO-K1 KCNQ1, FluxOR thallium flux fluorescence; active compounds read high. B-score at 10 µM. 310,000 compounds, 1.3% hits. AID 2642;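 active means compounds whose thallium flux B-score, printed positive for inhibition, exceeds three library SD while starting fluorescence stays within three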;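 further: channel opened by potassium depolarization with thallium stimulus after 20 min compound exposure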
KCNK9 block = human KCNK9 channel inhibition. HEK293 KCNK9, FluxOR thallium flux fluorescence; active compounds read low. B-score at 10 µM. 310,000 compounds, 1.2% hits;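 active means ratio B-score over 3 SD below the library mean, with starting fluorescence within 5 SD of its mean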;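 further: negative B-score means less thallium flux so channel inhibition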
Kir21 block = blocks the mouse Kir2.1 inward-rectifier potassium channel; 310,000 compounds, 0.85% hits; P35561; HEK293-Kir2.1, FluxOR thallium flux fluorescence; active compounds read low; B-score at 10 µM;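 active means fluorescence ratio B-score at or below minus 3 SD of library scores, with starting-brightness B-score within 2 SD, cut at about -4.2 in these data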;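 further: channel flux triggered by added potassium and thallium sulfate stimulus; B-score of peak minus minimum fluorescence over baseline after thallium stimulus; more negative B-score means stronger Kir2.1 block with less thallium influx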
KCNQ1 block val = human KCNQ1 channel inhibition, validation assay | shares compounds with KCNQ1 inh | KCNQ1 cell line, FluxOR thallium flux fluorescence | inhibition, % at 10 µM | 1,600 compounds, 93% hits | AID 588353;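 active means primary screen active, with duplicate mean exceeding buffer control mean plus 3 SD of buffer wells, cut at about 28% in these data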
CHO KCNQ1 ctr = KCNQ1 inhibitor counter-screen hit in parental CHO cells; 1,600 compounds, 21% hits; fluorescence ratio (Tl flux) at 10 µM; AID 588366; parental CHO-K1, FluxOR thallium flux fluorescence ratio; active compounds read low; zero means no signal rise above baseline; shares compounds with KCNQ1 inh;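 active means mean of duplicate thallium-flux fluorescence ratios in parental host cells more than 5 SD below the buffer control mean, cut at about 0.38 in these data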;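 further: ratio is peak minus minimum fluorescence divided by baseline fluorescence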
KCNQ1 ephys val = blocks human KCNQ1 current in automated patch clamp; KCNQ1-CHO cells; calls only at 10 µM; 490 compounds, 20% hits; shares compounds with KCNQ1 inh;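 active means KCNQ1 current drop exceeding 3 SD of negative control wells, seen in both duplicate runs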;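 further: steady state current during a 2 s step from -80 to +40 mV; negative values mean current inhibition and positive values mean potentiation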
KCNQ2 spec = KCNQ1 inhibitor that also blocks rat KCNQ2 channel; shares compounds with KCNQ1 inh; KCNQ2 cells, FluxOR thallium flux fluorescence; inhibition, % at 10 µM; 1,600 compounds, 71% hits;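 active means mean percent inhibition of the KCNQ2 thallium signal more than 5 SD above the buffer-only control wells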;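 further: KCNQ2 expressed in CHO cells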
KCNQ1 KCNE1 spec = human KCNQ1/KCNE1 inhibition in KCNQ1 specificity screen. shares compounds with KCNQ1 inh. KCNQ1/KCNE1 cells, FluxOR thallium flux fluorescence. inhibition, % at 10 µM. 1,600 compounds, 77% hits. AID 652147;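 active means mean percent inhibition of duplicate wells above the buffer-only control mean plus 3 SD of those controls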
KCNK9 inh conf = human KCNK9 inhibitor confirmation. AID 492992. HEK293 KCNK9 cells, FluxOR thallium flux fluorescence. 4,900 compounds, 43% hits. shares compounds with KCNK9 block. inhibition, % at 10 µM;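 active means thallium signal inhibited by more than 5 SD of the compound-free buffer control wells, on both duplicate plates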
Kir21 sel = selectivity of KCNK9 modulators against mouse Kir2.1. inhibition, % at 10 µM. 4,900 compounds, 4% hits. Kir2.1 cells, FluxOR thallium flux fluorescence. shares compounds with KCNK9 block;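 active means thallium signal drop more than 5 SD beyond the mean of the no-compound control wells, seen in both duplicate plates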;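 further: signal is fluorescence rise after thallium addition divided by baseline fluorescence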
HEK293 Tl ctr = second counter-screen for KCNK9 modulators: effect in non-induced cells; shares compounds with KCNK9 block; non-induced KCNK9-HEK293, FluxOR thallium flux; inhibition, % at 10 µM; 4,900 compounds, 40% hits; AID 492997;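 active means thallium signal drop beyond 5 SD of the untreated control mean, on both duplicate plates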
KCNK3 confirm = human KCNK3 channel inhibition, confirmation assay | CHO-KCNK3 thallium flux, FluxOR fluorescence; 0% buffer, 100% carvedilol maximal block | 2,400 compounds, 99% hits | shares compounds with KCNK3 inh | ratio percent of control, % at 10 µM;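 active means ratio percent of control, averaged over triplicates, above buffer control mean plus 5 SD, cut at about 64% in these data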;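 further: ratio is the fluorescence rise from min to max over baseline after thallium stimulus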
KCNK3 uninduced = activity in cells without induced KCNK3 expression | shares compounds with KCNK3 inh | non-induced KCNK3 parental cells, FluxOR thallium flux; active compounds read low | thallium flux ratio (lower = more inhibition) at 10 µM | 2,400 compounds, 40% hits | AID 651747;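 active means thallium flux ratio, averaged over three wells, more than 5 SD below the buffer control mean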;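 further: host cells are CHO cells without KCNK3 induction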
Each line names hits and unclear results; the compound was inactive in the other large screens (follow-up assays come after a bar, where shown).

Cc1cc(-c2ccc(C(C)C)c(S(=O)(=O)N3CCOc4ccccc43)c2)on1	KCNK3 inh -12, KCNQ1 inh 7, KCNK9 block -6.7 | KCNQ1 block val 96 | CHO KCNQ1 ctr inactive | KCNQ1 ephys val inactive | KCNQ2 spec 83% | KCNQ1 KCNE1 spec 107% | KCNK3 confirm 111 | KCNK3 uninduced inactive
Cc1cc(C)c(C#N)c(SCSCc2ccccc2)n1	KCNK3 inh -9.7, KCNQ1 inh 6 | KCNQ1 block val 86 | CHO KCNQ1 ctr 0.38 | KCNQ2 spec 110% | KCNQ1 KCNE1 spec 125% | KCNK3 confirm 107 | KCNK3 uninduced inactive
CCOC(=O)c1c(S(=O)(=O)NC2CCN(C(=O)OCC)CC2)c(C)n(C)c1C	none
COc1cc(NC(=O)CCc2c(C)[nH]c(=O)c(C#N)c2C)cc(OC)c1	none
CC12CCC(C(=O)NCCc3ccccc3)(OC1=O)C2(C)C (stereo unspecified)	none | KCNK9 inh conf inactive | Kir21 sel inactive | HEK293 Tl ctr inactive
CCOc1ccc(NC(=S)NC(=O)c2c(Cl)cnn2CC)c([N+](=O)[O-])c1	none
COC(=O)c1ccc(CN(c2ccccn2)S(=O)(=O)c2ccccc2)cc1	none
O=C(c1cc(-c2cccc(Cl)c2)nc2ccccc12)N1CCN(c2ccccn2)CC1	KCNK3 inh -9.9, KCNQ1 inh 6 | KCNQ1 block val 69 | CHO KCNQ1 ctr inactive | KCNQ2 spec 108% | KCNQ1 KCNE1 spec 84% | KCNK3 confirm 120 | KCNK3 uninduced 0.12
COc1ccccc1C(=O)Nc1nnc(S(=O)(=O)N(C)Cc2ccccc2)s1	KCNK3 inh -12, KCNQ1 inh 17 | KCNQ1 block val 140 | CHO KCNQ1 ctr 0.37 | KCNQ2 spec 122% | KCNQ1 KCNE1 spec active | KCNK3 confirm 115 | KCNK3 uninduced 0.1
COc1ccc(NC2CCCN(C(=O)C3(C)CCCCC3)C2)cc1 (stereo unspecified)	none | KCNK9 inh conf inactive | Kir21 sel inactive | HEK293 Tl ctr inactive
O=S(=O)(Nc1ccccc1O)c1ccc(-c2ccccc2)cc1	KCNK3 inh -11, KCNQ1 inh 15 | KCNQ1 block val 136 | CHO KCNQ1 ctr inactive | KCNQ1 ephys val inactive | KCNQ2 spec 94% | KCNQ1 KCNE1 spec 76% | KCNK3 confirm 120 | KCNK3 uninduced inactive
c1ccc(Cc2noc(CN3CCCN(C4Cc5ccccc5C4)CC3)n2)cc1	none
O=C(Oc1cccc(Nc2ncnc3ccccc23)c1)c1ccccc1Cl	KCNK3 inh -9.6, KCNQ1 inh 12, KCNK9 block -9 | KCNQ1 block val 140 | CHO KCNQ1 ctr 0.31 | KCNQ2 spec 131% | KCNQ1 KCNE1 spec active | KCNK9 inh conf 52% | Kir21 sel 42% | HEK293 Tl ctr 44% | KCNK3 confirm 139 | KCNK3 uninduced inactive
CCOc1ccccc1NC(=O)C(OC(=O)c1cc(C)oc1C)c1ccccc1 (stereo unspecified)	KCNQ1 inh 6, KCNK9 block -7.9 | KCNQ1 block val 82 | CHO KCNQ1 ctr 0.33 | KCNQ2 spec 105% | KCNQ1 KCNE1 spec 86% | KCNK3 confirm 106 | KCNK3 uninduced inactive
Cc1cc(N2CCN(c3nc(-c4ccccc4)cs3)CC2)c2ccccc2n1	KCNK3 inh -14, KCNQ1 inh 7 | KCNQ1 block val 130 | CHO KCNQ1 ctr inactive | KCNQ1 ephys val inactive | KCNQ2 spec 107% | KCNQ1 KCNE1 spec 195% | KCNK3 confirm 136 | KCNK3 uninduced 0.13
C=CCNCCOc1ccccc1-c1ccccc1	none
Cc1ccccc1N1CCN(C2CCCN(C(=O)c3noc4c3CCCC4)C2)CC1 (stereo unspecified)	none | KCNK9 inh conf inactive | Kir21 sel inactive | HEK293 Tl ctr inactive
Clc1ccc(/C=C/c2nc3ccccc3[nH]2)c(Cl)c1	KCNK3 inh -11, KCNQ1 inh 14 | KCNQ1 block val 112 | CHO KCNQ1 ctr 0.32 | KCNQ2 spec 107% | KCNQ1 KCNE1 spec 76% | KCNK3 confirm 115 | KCNK3 uninduced 0.1
CCN(C(=O)c1cc2c(=O)[nH]c3ccc(C)cc3c2s1)c1ccccc1C	none
COc1ccc(NC(=O)c2ccc(S(=O)(=O)C(F)F)cc2)c(OC)c1	none
O=C1CCCc2nc(N3CCN(C(c4ccccc4)c4ccccc4)CC3)ncc21	KCNK3 inh -8.8, KCNQ1 inh 8 | KCNQ1 block val 96 | CHO KCNQ1 ctr inactive | KCNQ1 ephys val inactive | KCNQ2 spec 108% | KCNQ1 KCNE1 spec 165% | KCNK3 confirm 119 | KCNK3 uninduced 0.14
CC1CCN(C(=O)CSc2ccc(-c3ccc(F)cc3)nn2)CC1	none
CCN1C=C(Cc2ccccc2C)C2=C(C1)C(c1ccccc1C)C(C#N)=C(N)O2 (stereo unspecified)	KCNK3 inh -8.9, KCNQ1 inh 12, KCNK9 block -6.7 | KCNQ1 block val 116 | CHO KCNQ1 ctr 0.32 | KCNQ2 spec 105% | KCNQ1 KCNE1 spec 104% | KCNK3 confirm 118 | KCNK3 uninduced 0.13
CN(C)S(=O)(=O)c1cccc(COC(=O)c2ccc(Cl)cc2O)c1	KCNK3 inh -9.5, KCNQ1 inh 7, KCNK9 block -8.3 | KCNQ1 block val 121 | CHO KCNQ1 ctr inactive | KCNQ1 ephys val inactive | KCNQ2 spec 96% | KCNQ1 KCNE1 spec 117% | KCNK9 inh conf 50% | Kir21 sel inactive | HEK293 Tl ctr 26% | KCNK3 confirm 131 | KCNK3 uninduced inactive
